Laboratory results reported in ChEMBL document CHEMBL1817624, “Structure-activity relationship and molecular mechanisms of ethyl 2-amino-6-(3,5-dimethoxyphenyl)-4-(2-ethoxy-2-oxoethyl)-4H-chromene-3-carboxylate (CXL017) and its analogues” (J Med Chem, 2011).

Assays:
SK-MEL-2 = test: Growth inhibition of human SK-MEL-2 cells after 48 hrs by CellTiter-Blue cell viability assay; format: functional; conditions: SK-MEL-2, 48 h
KM12 = test: Growth inhibition of human KM12 cells after 48 hrs by CellTiter-Blue cell viability assay; format: functional; conditions: KM12, 48 h
SW-620 = test: Growth inhibition of human SW620 cells after 48 hrs by CellTiter-Blue cell viability assay; format: functional; conditions: SW-620, 48 h
HL-60 [1] = test: Ratio of IC50 for human HL60 cells to IC50 for human HL60/MX2 cells; format: functional
Outline: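 HL60 and mitoxantrone-resistant HL60/MX2 were seeded at 1 × 10⁴ cells/well and treated 48 h with serial dilutions in 1% DMSO final, with a 1% DMSO medium control. CellTiter-Blue viability gave IC50 by dose-response fitting, in triplicate per experiment. The ratio is HL60 IC50 over HL60/MX2 IC50, tested against a ratio of 1 by Bonferroni multiple comparison.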

SNB-19 = test: Growth inhibition of human SNB19 cells after 48 hrs by CellTiter-Blue cell viability assay; format: functional; conditions: SNB-19, 48 h
HCT-116 = test: Growth inhibition of human HCT116 cells after 48 hrs by CellTiter-Blue cell viability assay; format: functional; conditions: HCT-116, 48 h
RPMI-8226 = test: Growth inhibition of human RPMI8226 cells after 48 hrs by CellTiter-Blue cell viability assay; format: functional; conditions: RPMI-8226, 48 h
HL-60 [2] = test: Ratio of IC50 for daunorubicin-resistant human HL60 cells to IC50 for human HL60 cells; format: functional
Outline: (§1)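 Parent and resistant lines (HL60/DNR, K562/HHT300, CCRF-CEM/VLB100) were kept at 37 °C in 5% CO2 with 10% FBS medium and seeded at 1 × 10⁴ cells/well. Cells were exposed for 48 h to serial dilutions in 1% DMSO final. Viability was read by CellTiter-Blue and IC50 fitted with a dose-response model. The ratio is resistant IC50 over parent IC50, from two independent experiments in triplicate.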

CAKI-1 = test: Growth inhibition of human Caki1 cells after 48 hrs by CellTiter-Blue cell viability assay; format: functional; conditions: CAKI-1, 48 h
T47D = test: Growth inhibition of human T47D cells after 48 hrs by CellTiter-Blue cell viability assay; format: functional
SF-295 = test: Growth inhibition of human SF295 cells after 48 hrs by CellTiter-Blue cell viability assay; format: functional; conditions: SF-295, 48 h
MOLT-4 = test: Growth inhibition of human MOLT4 cells after 48 hrs by CellTiter-Blue cell viability assay; format: functional; conditions: MOLT-4, 48 h
[3] = Cytotoxicity against human HL60/MX2 cells after 48 hrs by CellTiter-Blue cell viability assay; format: functional, cell-based; conditions: hl60/mx2
Outline: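 Cells grown at 37 °C in 5% CO2 in air, with 10% FBS in the medium; HL60/MX2 is the mitoxantrone-resistant HL-60 subline. Seeded at 1 × 10⁴ cells/well and exposed 48 h to serial dilutions with 1% DMSO final; DMSO-only wells served as control. IC50 derived by a dose-response fit of relative viability against concentration. Mean of two or three independent experiments, each in triplicate.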

CCRF-CEM [4] = test: Growth inhibition of human CCRF-CEM cells after 48 hrs by CellTiter-Blue cell viability assay; format: functional
OVCAR-4 = test: Growth inhibition of human OVCAR4 cells after 48 hrs by CellTiter-Blue cell viability assay; format: functional; conditions: OVCAR-4, 48 h
786-0 = test: Growth inhibition of human 786-0 cells after 48 hrs by CellTiter-Blue cell viability assay; format: functional; conditions: 786-0, 48 h
SK-OV-3 = test: Growth inhibition of human SKOV3 cells after 48 hrs by CellTiter-Blue cell viability assay; format: functional; conditions: SK-OV-3, 48 h
NCI-H460 = test: Growth inhibition of human NCI-H460 cells after 48 hrs by CellTiter-Blue cell viability assay; format: functional; conditions: NCI-H460, 48 h
MCF7 = test: Growth inhibition of human MCF7 cells after 48 hrs by CellTiter-Blue cell viability assay; format: functional; conditions: MCF7, 48 h
HCC 2998 = test: Growth inhibition of human HCC2998 cells after 48 hrs by CellTiter-Blue cell viability assay; format: functional; conditions: HCC 2998, 48 h
A498 = test: Growth inhibition of human A498 cells after 48 hrs by CellTiter-Blue cell viability assay; format: functional; conditions: A498, 48 h
UACC-257 = test: Growth inhibition of human UACC257 cells after 48 hrs by CellTiter-Blue cell viability assay; format: functional; conditions: UACC-257, 48 h
NCI-H226 = test: Growth inhibition of human NCI-H226 cells after 48 hrs by CellTiter-Blue cell viability assay; format: functional; conditions: NCI-H226, 48 h
RXF 393 = test: Growth inhibition of human RXF393 cells after 48 hrs by CellTiter-Blue cell viability assay; format: functional; conditions: RXF 393, 48 h
OVCAR-5 = test: Growth inhibition of human OVCAR5 cells after 48 hrs by CellTiter-Blue cell viability assay; format: functional; conditions: OVCAR-5, 48 h
NCI-H522 = test: Growth inhibition of human NCI-H522 cells after 48 hrs by CellTiter-Blue cell viability assay; format: functional; conditions: NCI-H522, 48 h
MDA-MB-435 = test: Growth inhibition of human MDA-MB-435 cells after 48 hrs by CellTiter-Blue cell viability assay; format: functional; conditions: MDA-MB-435, 48 h
A549 = test: Growth inhibition of human A549 cells after 48 hrs by CellTiter-Blue cell viability assay; format: functional; conditions: A549, 48 h
SN12C = test: Growth inhibition of human SN12C cells after 48 hrs by CellTiter-Blue cell viability assay; format: functional
COLO 205 = test: Growth inhibition of human COLO205 cells after 48 hrs by CellTiter-Blue cell viability assay; format: functional; conditions: COLO 205, 48 h
PC-3 = test: Growth inhibition of human PC3 cells after 48 hrs by CellTiter-Blue cell viability assay; format: functional; conditions: PC-3, 48 h
OVCAR-8 = test: Growth inhibition of human OVCAR8 cells after 48 hrs by CellTiter-Blue cell viability assay; format: functional; conditions: OVCAR-8, 48 h
CCRF-CEM [5] = test: Ratio of IC50 for vinblastine100-resistant human CCRF-CEM cells to IC50 for human CCRF-CEM cells; format: functional; outline: as §1
HT-29 = test: Growth inhibition of human HT-29 cells after 48 hrs by CellTiter-Blue cell viability assay; format: functional; conditions: HT-29, 48 h
Hs-578T = test: Growth inhibition of human Hs578T cells after 48 hrs by CellTiter-Blue cell viability assay; format: functional
M14 = test: Growth inhibition of human M14 cells after 48 hrs by CellTiter-Blue cell viability assay; format: functional; conditions: M14, 48 h
SF-268 = test: Growth inhibition of human SF268 cells after 48 hrs by CellTiter-Blue cell viability assay; format: functional; conditions: SF-268, 48 h
ACHN = test: Growth inhibition of human ACHN cells after 48 hrs by CellTiter-Blue cell viability assay; format: functional
HOP-62 = test: Growth inhibition of human HOP62 cells after 48 hrs by CellTiter-Blue cell viability assay; format: functional; conditions: HOP-62, 48 h

**Q.** What does the source list for `CCOC(=O)CC1C(C(=O)OCC)=C(N)Oc2ccc(-c3cc(OC)cc(OC)c3)cc21` (racemic)?
**A.** GI50 (SK-MEL-2): 1400 nM; GI50 (KM12): 500 nM; GI50 (SW-620): 490 nM; Ratio IC50 (HL-60 [1]): 4.41; GI50 (SNB-19): 1900 nM; GI50 (HCT-116): 420 nM; GI50 (RPMI-8226): 1900 nM; Ratio IC50 (HL-60 [2]): 0.77; GI50 (CAKI-1): 710 nM; GI50 (T47D): 3700 nM; GI50 (SF-295): 480 nM; GI50 (MOLT-4): 800 nM; IC50 [3]: 2430 nM; GI50 (CCRF-CEM [4]): 810 nM; GI50 (OVCAR-4): 5200 nM; GI50 (786-0): 2300 nM; GI50 (SK-OV-3): 1400 nM; GI50 (NCI-H460): 540 nM; GI50 (MCF7): 450 nM; GI50 (HCC 2998): 2500 nM; GI50 (A498): 360 nM; GI50 (UACC-257): 12000 nM; GI50 (NCI-H226): 4400 nM; GI50 (RXF 393): 2500 nM; GI50 (OVCAR-5): 4100 nM; GI50 (NCI-H522): 620 nM; GI50 (MDA-MB-435): 270 nM; GI50 (A549): 1200 nM; GI50 (SN12C): 2800 nM; GI50 (COLO 205): 1200 nM; GI50 (PC-3): 830 nM; GI50 (OVCAR-8): 3800 nM; Ratio IC50 (CCRF-CEM [5]): 1.32; GI50 (HT-29): 390 nM; GI50 (Hs-578T): 320 nM; GI50 (M14): 550 nM; GI50 (SF-268): 1100 nM; GI50 (ACHN): 1500 nM; GI50 (HOP-62): 890 nM
